This is an account of results in ChEMBL document CHEMBL4024716, “Pronounced anti-proliferative activity and tumor cell selectivity of 5-alkyl-2-amino-3-methylcarboxylate thiophenes” (Eur J Med Chem, 2017).

Each structure is given as a SMILES string.

Series [1] in a line: Drug uptake in cytoplasm of human PC3 cells at 10 uM measured immediately by confocal fluorescence microscopic method. It counts as ADME.
A short description of series [2]: Drug uptake in nucleus of human PC3 cells at 10 uM measured immediately by confocal fluorescence microscopic method. It counts as ADME, cell-based.
The nature of series [3]: Drug uptake in golgi apparatus of human PC3 cells co-expressing RFP at 10 uM by confocal microscopic analysis. It counts as ADME. An outline of the steps:
(§1)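 Cells were transduced with BacMam baculovirus (50 particles/cell) for 16–24 h to express organelle-targeted RFP (Golgi, lysosomes, early/late endosomes, mitochondria, ER). After two phenol red-free DMEM rinses, 10 μM NBD-labelled compound was added, and red and green signals were imaged immediately by confocal microscopy.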

Series [4] can be described thus: Drug uptake in lysosomes of human PC3 cells co-expressing RFP at 10 uM by confocal microscopic analysis. It counts as ADME, Lysosome. An outline of the steps: as §1
Series [5] is described as follows: Drug uptake in early endosome of human PC3 cells co-expressing RFP at 10 uM by confocal microscopic analysis. It counts as ADME. A digest of the protocol:
as §1

Series [6] is described as follows: Drug uptake in late endosome of human PC3 cells co-expressing RFP at 10 uM by confocal microscopic analysis. It counts as ADME. An outline of the steps:
as §1

Series [7] in a line: Drug uptake in mitochondria of human PC3 cells co-expressing RFP at 10 uM by confocal microscopic analysis. It counts as ADME. An outline of the steps: as §1
Series [8] can be described thus: Drug uptake in endoplasmic reticulum of human PC3 cells co-expressing RFP at 10 uM by confocal microscopic analysis. It counts as ADME. An outline of the steps: as §1
Series [9] is described as follows: Drug uptake in nucleus of human PC3 cells co-expressing RFP at 10 uM by confocal microscopic analysis. It counts as ADME, cell-based. A digest of the protocol:
as §1

Series [10] can be described thus: (§2) Drug uptake in nucleus of human PC3/TJ191 cells co-expressing RFP at 10 uM by confocal microscopic analysis. It counts as ADME.
A short description of series [11]: Drug uptake in nuclear membrane of human PC3 cells co-expressing RFP at 10 uM by confocal microscopic analysis. It counts as ADME, cell membranes. A digest of the protocol: as §1
Series [12] in a line: Drug uptake in golgi apparatus of human PC3/TJ191 cells co-expressing RFP at 10 uM by confocal microscopic analysis. It counts as ADME.
Series [13] can be described thus: Drug uptake in lysosomes of human PC3/TJ191 cells co-expressing RFP at 10 uM by confocal microscopic analysis. It counts as ADME, Lysosome.
A short description of series [14]: Drug uptake in early endosome of human PC3/TJ191 cells co-expressing RFP at 10 uM by confocal microscopic analysis. It counts as ADME.
Series [15] is described as follows: Drug uptake in late endosome of human PC3/TJ191 cells co-expressing RFP at 10 uM by confocal microscopic analysis. It counts as ADME.
The nature of series [16]: Drug uptake in mitochondria of human PC3/TJ191 cells co-expressing RFP at 10 uM by confocal microscopic analysis. It counts as ADME.
The nature of series [17]: Drug uptake in endoplasmic reticulum of human PC3/TJ191 cells co-expressing RFP at 10 uM by confocal microscopic analysis. It counts as ADME.
A short description of series [18]: as §2. It counts as ADME. The source holds these as a separate data set.
A short description of series [19]: Drug uptake in nuclear membrane of human PC3/TJ191 cells co-expressing RFP at 10 uM by confocal microscopic analysis. It counts as ADME, cell membranes.
A short description of series [20]: Drug uptake in cytoplasm of human CEM cells at 10 uM measured immediately by confocal fluorescence microscopic method. It counts as ADME.
Series [21] in a line: Drug uptake in cytoplasm of human HeLa cells at 10 uM measured immediately by confocal fluorescence microscopic method. It counts as ADME, cell-based.
A short description of series [22]: Drug uptake in nucleus of human CEM cells at 10 uM measured immediately by confocal fluorescence microscopic method. It counts as ADME, cell-based.
Series [23] can be described thus: Drug uptake in nucleus of human HeLa cells at 10 uM measured immediately by confocal fluorescence microscopic method. It counts as ADME, cell-based.
Series [24] can be described thus: Drug uptake in nucleus of human CEM cells at 10 uM measured after incubation by confocal fluorescence microscopic method. It counts as ADME, cell-based.
Series [25] can be described thus: Drug uptake in nucleus of human PC3 cells at 10 uM measured after incubation by confocal fluorescence microscopic method. It counts as ADME, cell-based.
The nature of series [26]: Drug uptake in nucleus of human HeLa cells at 10 uM measured after incubation by confocal fluorescence microscopic method. It counts as ADME, cell-based.
A further series has as its system MOLT-4. The series can be described thus: Cytotoxicity against human MOLT4 cells after 72 to 96 hrs by coulter counter method. It counts as functional, cell-based.
The subject of the next series is Raji. The series can be described thus: Cytotoxicity against human Raji cells after 72 to 96 hrs by coulter counter method. It counts as functional, cell-based.
For the next series, the system named is PC-3. Kind of series: Cytotoxicity against human PC3 cells after 72 to 96 hrs by coulter counter method.
The subject of the next series is Huh-7. Kind of series: Cytotoxicity against human HuH7 cells after 72 to 96 hrs by coulter counter method. It counts as functional, cell-based.
For another series, the system named is CAKI-1. The series can be described thus: Cytotoxicity against human Caki1 cells after 72 to 96 hrs by coulter counter method. It counts as functional, cell-based.
Series [27] can be described thus: Selectivity ratio of IC50 for human Raji cells to IC50 for human CEM cells. It counts as functional.
Series [28] concerns HeLa. The series can be described thus: Selectivity ratio of IC50 for human HeLa cells to IC50 for human PC3 cells. It counts as functional.
The next series has as its system CCRF-CEM. Kind of series: Cytotoxicity against human CEM cells after 72 to 96 hrs by coulter counter method.
Series [29] deals with HeLa. The series can be described thus: Cytotoxicity against human HeLa cells after 72 to 96 hrs by coulter counter method. It counts as functional, cell-based.

For the compound `COC(=O)c1cc(CCCCCCCNc2ccc([N+](=O)[O-])c3nonc23)sc1N`, the Drug uptake result was “Active” in series [1]; “Not Active” in series [2]; “Not Active” in series [3]; “Not Active” in [4]; “Not Active” in series [5]; “Not Active” in series [6]. For the same compound, the Drug uptake entry in series [7] is recorded as “Active”; in [8], “Active”; in [9] it was “Active”; in series [10], “Active”; in [11], “Active”; in [12] it was “Not Active”. The Drug uptake result is “Not Active” in series [13]; “Not Active” in series [14]; “Not Active” in [15]; “Not Active” in series [16]; “Active” in [17]; “Active” in series [18]. The Drug uptake result in series [19] was “Active”.

Turning to `COC(=O)c1cc(CCCCCCCNS(=O)(=O)c2cccc3c(N(C)C)cccc23)sc1N`, the Drug uptake entry in series [20] is reported as “Active”; in [1] it was “Active”; in series [21], “Active”; in series [22], “Not Active”; in series [2] it was “Not Active”; in [23] it was “Not Active”. The Drug uptake entry in series [24], in series [25] and in [26] was “Not Active” throughout.

Usually IC50 stands for the point on the concentration scale where inhibition reaches its midpoint. A higher IC50 goes with lower potency. On to `CCc1cc(C(=O)OC)c(N)s1`, for which the half-maximal inhibitory concentration (IC50) in the series with MOLT-4 was 29 µM; in the series with Raji it was more than 250 µM; in the series with PC-3, 27 µM; in the series with Huh-7, 84 µM; with CAKI-1 it was 92 µM. For the same compound, the “Ratio IC50” value in series [27] is more than 1.4; in the series with HeLa [28], 6.7.

As to `CCCc1cc(C(=O)OC)c(N)s1`, the IC50 in the series with CCRF-CEM was 6.9 µM; with MOLT-4 it was 2.1 µM; in the series on Raji it was 104 µM; in the series on PC-3 it was 3.4 µM; in the series with Huh-7, 2.5 µM; in the series with CAKI-1, 5.4 µM. This compound returned a 50% inhibitory concentration (IC50) with HeLa [29] of 61 µM. In addition, the “Ratio IC50” value in [27] worked out at 16; in the series with HeLa [28] it was 18.
